Here are results for 11 molecules from ChEMBL document CHEMBL4261587 (Eur J Med Chem, 2018).

The target of series [1] is Dual specificity tyrosine-phosphorylation-regulated kinase 1B (Homo sapiens, UniProt Q9Y463). The series can be described thus: Inhibition of recombinant full length human Dyrk1B expressed in Baculovirus expression system using KKISGRLSPIMTEQ as substrate in presence of ATP.
Series [2] is described as follows: Half life in human liver S9 fraction at 0.3 uM incubated up to 120 mins at 37 degC in presence of NADP+/UDPGA by LC-MS/MS analysis. Format: ADME, subcellular. The method in brief: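 Phase I and phase II metabolic stability was tested in S9 fraction from human liver homogenate. Samples were taken at several time points, and the remaining parent compound was quantified by LC-MS/MS to give a metabolic half-life.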

The subject of series [3] is HeLa. The series is described as follows: Cytotoxicity against human HeLa cells after 72 hrs by CellTiter-Blue assay. The format is functional, cell-based.
In series [4] the target is T1, Dual specificity tyrosine-phosphorylation-regulated kinase 2 (Homo sapiens, UniProt Q92630).
T1 sequence (Q92630 whole entry): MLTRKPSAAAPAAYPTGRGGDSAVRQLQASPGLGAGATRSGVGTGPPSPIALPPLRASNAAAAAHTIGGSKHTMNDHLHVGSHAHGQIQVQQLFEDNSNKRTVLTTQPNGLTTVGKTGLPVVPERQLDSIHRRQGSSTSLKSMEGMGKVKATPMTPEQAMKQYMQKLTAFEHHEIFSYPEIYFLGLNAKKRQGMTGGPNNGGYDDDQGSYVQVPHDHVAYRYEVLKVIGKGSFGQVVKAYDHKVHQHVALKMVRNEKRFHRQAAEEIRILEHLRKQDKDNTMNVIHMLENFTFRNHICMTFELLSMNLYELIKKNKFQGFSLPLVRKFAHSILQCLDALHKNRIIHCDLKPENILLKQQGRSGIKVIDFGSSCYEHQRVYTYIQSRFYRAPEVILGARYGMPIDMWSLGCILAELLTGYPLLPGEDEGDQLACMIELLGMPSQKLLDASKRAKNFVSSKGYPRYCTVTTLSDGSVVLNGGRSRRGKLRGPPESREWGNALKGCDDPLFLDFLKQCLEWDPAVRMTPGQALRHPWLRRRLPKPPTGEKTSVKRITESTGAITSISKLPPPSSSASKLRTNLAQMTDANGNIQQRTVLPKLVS
The series can be described thus: Inhibition of recombinant human Dyrk2 (unknown origin) at 2 uM by Lantha-screen assay.

The target of series [5] is T2, Dual specificity tyrosine-phosphorylation-regulated kinase 1A (Homo sapiens, UniProt Q13627). The series can be described thus: Inhibition of recombinant full length human Dyrk1A expressed in Baculovirus expression system using KKISGRLSPIMTEQ as substrate in presence of ATP.
The target in series [6] is T2, Dual specificity tyrosine-phosphorylation-regulated kinase 1A. The series is described as follows: Inhibition of Dyrk1A in human HeLa cells transfected with GFP-SF3b1-NT assessed as decrease in SF3B1 phosphorylation at Thr434 after 18 hrs by Western blot analysis. Format: cell-based. The method in brief:
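HeLa cells were transiently transfected with a GFP-SF3b1 expression vector, then treated with compound. Read-out was phosphorylation of SF3b1 at Thr434, which serves as a marker of endogenous Dyrk1A activity in the cell.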

Series [7] addresses Homeodomain-interacting protein kinase 1 (Homo sapiens) (UniProt Q86Z02). The series can be described thus: Inhibition of recombinant human HIPK1 expressed in Baculovirus expression system at 2 uM by Z'-LYTE assay.
Series [8] has as its target T3, Serine/threonine-protein kinase haspin (Homo sapiens) (UniProt Q8TF76).
T3 sequence (whole entry): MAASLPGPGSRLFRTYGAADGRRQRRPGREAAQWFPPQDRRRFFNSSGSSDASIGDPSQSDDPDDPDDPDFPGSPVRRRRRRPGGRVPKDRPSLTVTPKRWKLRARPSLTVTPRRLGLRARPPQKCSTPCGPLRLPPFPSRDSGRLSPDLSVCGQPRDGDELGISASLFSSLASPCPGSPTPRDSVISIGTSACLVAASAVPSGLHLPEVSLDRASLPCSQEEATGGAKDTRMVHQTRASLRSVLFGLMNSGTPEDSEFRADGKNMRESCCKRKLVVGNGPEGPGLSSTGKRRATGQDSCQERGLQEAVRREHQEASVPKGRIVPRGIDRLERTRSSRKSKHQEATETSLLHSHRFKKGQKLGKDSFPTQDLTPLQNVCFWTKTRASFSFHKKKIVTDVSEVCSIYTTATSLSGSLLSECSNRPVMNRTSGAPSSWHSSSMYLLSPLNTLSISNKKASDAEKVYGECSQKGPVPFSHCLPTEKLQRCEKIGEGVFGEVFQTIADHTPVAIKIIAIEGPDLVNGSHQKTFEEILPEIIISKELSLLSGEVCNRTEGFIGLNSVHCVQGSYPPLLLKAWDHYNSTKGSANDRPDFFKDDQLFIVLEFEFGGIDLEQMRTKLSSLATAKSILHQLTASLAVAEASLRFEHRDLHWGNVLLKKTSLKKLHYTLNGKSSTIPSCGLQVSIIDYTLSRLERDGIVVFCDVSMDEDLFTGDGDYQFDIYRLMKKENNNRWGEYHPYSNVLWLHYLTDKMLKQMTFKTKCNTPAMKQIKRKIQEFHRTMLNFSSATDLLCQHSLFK
The series can be described thus: Inhibition of recombinant human Haspin expressed in Baculovirus expression system at 2 uM by Adapta assay.

In series [9] the target is BDNF/NT-3 growth factors receptor (Homo sapiens) (UniProt Q16620). The series can be described thus: Inhibition of recombinant human TRKB expressed in Baculovirus expression system at 2 uM by Z'-LYTE assay.
BDNF/NT-3 growth factors receptor (Homo sapiens), sequence (Q16620 32-822 limits assumed): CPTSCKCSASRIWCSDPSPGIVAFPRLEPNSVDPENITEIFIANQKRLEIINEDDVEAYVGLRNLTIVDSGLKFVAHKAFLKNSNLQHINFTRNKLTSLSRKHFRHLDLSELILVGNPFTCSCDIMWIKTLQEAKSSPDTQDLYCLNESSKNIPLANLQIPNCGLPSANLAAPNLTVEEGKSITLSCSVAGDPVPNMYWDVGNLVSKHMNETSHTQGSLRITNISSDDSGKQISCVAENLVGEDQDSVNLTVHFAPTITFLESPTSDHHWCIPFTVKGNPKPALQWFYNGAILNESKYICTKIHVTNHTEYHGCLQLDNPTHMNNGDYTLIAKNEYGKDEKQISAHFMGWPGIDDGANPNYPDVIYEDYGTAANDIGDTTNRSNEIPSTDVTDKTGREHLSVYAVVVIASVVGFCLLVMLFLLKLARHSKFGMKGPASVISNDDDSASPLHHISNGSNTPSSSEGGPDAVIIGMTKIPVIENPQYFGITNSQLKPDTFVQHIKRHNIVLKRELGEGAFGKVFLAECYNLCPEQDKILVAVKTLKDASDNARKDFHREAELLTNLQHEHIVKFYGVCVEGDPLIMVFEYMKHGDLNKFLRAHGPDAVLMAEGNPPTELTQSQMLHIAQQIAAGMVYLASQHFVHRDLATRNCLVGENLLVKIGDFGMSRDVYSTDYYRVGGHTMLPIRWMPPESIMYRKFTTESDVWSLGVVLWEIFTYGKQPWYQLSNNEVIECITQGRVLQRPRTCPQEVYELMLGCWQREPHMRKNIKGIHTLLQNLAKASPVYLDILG
Series [10] has as its target Casein kinase I isoform delta (Homo sapiens) (UniProt P48730). The series can be described thus: Inhibition of recombinant human CK1delta expressed in Baculovirus expression system at 2 uM by Z'-LYTE assay.
Series [11] concerns HeLa. The series is described as follows: Cytotoxicity against human HeLa cells assessed as cell viability at 3 uM by XTT assay. The format is functional. The following applies: read-out: Activity. For orientation: Tetrazolium assays rely on reduction of a dye to a coloured formazan, in cell work by metabolically active cells.
Series [12] deals with Dual specificity protein kinase CLK1 (Homo sapiens, UniProt P49759). The series is described as follows: Inhibition of recombinant human Clk1 expressed in Escherichia coli at 2 uM by Z'-LYTE assay.
Dual specificity protein kinase CLK1, sequence (P49759 whole entry): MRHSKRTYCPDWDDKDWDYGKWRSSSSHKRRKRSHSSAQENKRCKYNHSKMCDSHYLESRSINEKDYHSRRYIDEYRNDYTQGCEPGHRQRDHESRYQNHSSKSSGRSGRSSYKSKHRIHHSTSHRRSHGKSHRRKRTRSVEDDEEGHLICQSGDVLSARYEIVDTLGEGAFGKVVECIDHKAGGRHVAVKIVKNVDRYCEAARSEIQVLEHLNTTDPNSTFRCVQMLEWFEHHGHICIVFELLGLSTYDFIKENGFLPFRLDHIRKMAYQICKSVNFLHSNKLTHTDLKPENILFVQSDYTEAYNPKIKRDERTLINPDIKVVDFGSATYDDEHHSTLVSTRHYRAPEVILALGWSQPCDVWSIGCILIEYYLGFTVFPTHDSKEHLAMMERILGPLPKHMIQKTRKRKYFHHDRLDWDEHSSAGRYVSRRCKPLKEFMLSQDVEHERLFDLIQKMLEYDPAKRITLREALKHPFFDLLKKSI
In series [13] the target is T4, Serine/threonine-protein kinase 17A (Homo sapiens) (UniProt Q9UEE5).
T4 sequence (whole entry): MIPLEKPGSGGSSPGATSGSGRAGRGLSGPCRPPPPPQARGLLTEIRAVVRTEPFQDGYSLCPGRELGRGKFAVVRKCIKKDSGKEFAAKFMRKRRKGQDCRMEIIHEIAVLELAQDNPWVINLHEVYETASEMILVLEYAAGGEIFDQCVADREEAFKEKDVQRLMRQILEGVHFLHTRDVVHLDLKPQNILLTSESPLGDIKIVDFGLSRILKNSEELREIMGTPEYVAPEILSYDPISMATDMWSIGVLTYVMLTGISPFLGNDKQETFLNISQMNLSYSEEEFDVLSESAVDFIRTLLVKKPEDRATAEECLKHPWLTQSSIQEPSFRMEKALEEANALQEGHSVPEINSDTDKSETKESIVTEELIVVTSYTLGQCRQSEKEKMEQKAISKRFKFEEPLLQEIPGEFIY
The series can be described thus: Inhibition of recombinant human STK17A expressed in Baculovirus expression system at 2 uM by Lantha-Screen assay.

In series [14] the target is T2, Dual specificity tyrosine-phosphorylation-regulated kinase 1A. The series can be described thus: Inhibition of recombinant human Dyrk1A expressed in Baculovirus expression system at 2 uM by Z'-LYTE assay.
Series [15] has as its target Myosin light chain kinase 2, skeletal/cardiac muscle (Homo sapiens) (UniProt Q9H1R3). The series is described as follows: Inhibition of recombinant human MLCK2 expressed in Baculovirus expression system at 2 uM by Lantha-screen assay.
The target of series [16] is Dual specificity protein kinase CLK2 (Homo sapiens) (UniProt P49760). The series can be described thus: Inhibition of recombinant human Clk2 expressed in Baculovirus expression system at 2 uM by Z'-LYTE assay.
Dual specificity protein kinase CLK2 (Homo sapiens), sequence (P49760 whole entry, looked up): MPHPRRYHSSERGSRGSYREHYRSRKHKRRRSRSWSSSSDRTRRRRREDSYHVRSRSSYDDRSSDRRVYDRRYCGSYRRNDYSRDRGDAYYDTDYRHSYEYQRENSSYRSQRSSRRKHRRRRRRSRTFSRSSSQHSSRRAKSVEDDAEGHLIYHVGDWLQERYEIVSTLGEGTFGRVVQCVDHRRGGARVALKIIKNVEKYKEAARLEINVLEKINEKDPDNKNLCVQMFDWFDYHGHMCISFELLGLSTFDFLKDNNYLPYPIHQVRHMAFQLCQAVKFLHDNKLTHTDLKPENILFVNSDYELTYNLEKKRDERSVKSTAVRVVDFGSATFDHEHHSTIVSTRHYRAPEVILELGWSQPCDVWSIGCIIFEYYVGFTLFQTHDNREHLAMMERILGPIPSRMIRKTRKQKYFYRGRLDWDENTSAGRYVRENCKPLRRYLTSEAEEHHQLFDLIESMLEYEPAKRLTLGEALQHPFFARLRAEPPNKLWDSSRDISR
The target in series [17] is T2, Dual specificity tyrosine-phosphorylation-regulated kinase 1A. The series is described as follows: Inhibition of recombinant human Dyrk1A expressed in Baculovirus expression system by Z'-LYTE assay.
Series [18] has as its target Serine/threonine-protein kinase pim-1 (Homo sapiens) (UniProt P11309). The series is described as follows: Inhibition of recombinant human PIM1 expressed in Baculovirus expression system at 2 uM by Z'-LYTE assay.
In series [19] the test system is HeLa. The series is described as follows: Cytotoxicity against human HeLa cells assessed as cell viability at 1 uM by XTT assay. The format is functional. The following applies: read-out: Activity.
Series [20] concerns the target Cyclin-dependent kinase 5/CDK5 activator 1 (Homo sapiens) (UniProt Q00535+Q15078). The series can be described thus: Inhibition of recombinant human CDK5/p25 expressed in baculovirus expression system at 2 uM by Z'-LYTE assay.
Series [21] addresses SRSF protein kinase 1 (Homo sapiens) (UniProt Q96SB4). The series can be described thus: Inhibition of recombinant human SRPK1 expressed in Baculovirus expression system at 2 uM by Z'-LYTE assay.
Series [22] addresses T5, Serine/threonine-protein kinase haspin (Homo sapiens, UniProt Q8TF76).
T5 sequence (Q8TF76 whole entry): T3 sequence (whole entry)
The series is described as follows: Inhibition of recombinant human Haspin expressed in Baculovirus expression system by Adapta assay.

Series [23] has as its system HeLa. The series is described as follows: Cytotoxicity against human HeLa cells assessed as cell viability at 10 uM by XTT assay. The format is functional. The settings on record: read-out: Activity.
Series [24] deals with HeLa. The series is described as follows: Cytotoxicity against human HeLa cells after 5 days by MTT assay. The format is functional, cell-based. The following applies: 120 h.
A short description of series [25]: Half life in Sprague-Dawley rat liver microsomes at 0.5 uM by LC-MS/MS analysis. Format: ADME, microsome. In general terms: Liver microsomes are a subcellular fraction often used to study metabolism.

Dual specificity tyrosine-phosphorylation-regulated kinase 1B, sequence (Q9Y463 whole entry): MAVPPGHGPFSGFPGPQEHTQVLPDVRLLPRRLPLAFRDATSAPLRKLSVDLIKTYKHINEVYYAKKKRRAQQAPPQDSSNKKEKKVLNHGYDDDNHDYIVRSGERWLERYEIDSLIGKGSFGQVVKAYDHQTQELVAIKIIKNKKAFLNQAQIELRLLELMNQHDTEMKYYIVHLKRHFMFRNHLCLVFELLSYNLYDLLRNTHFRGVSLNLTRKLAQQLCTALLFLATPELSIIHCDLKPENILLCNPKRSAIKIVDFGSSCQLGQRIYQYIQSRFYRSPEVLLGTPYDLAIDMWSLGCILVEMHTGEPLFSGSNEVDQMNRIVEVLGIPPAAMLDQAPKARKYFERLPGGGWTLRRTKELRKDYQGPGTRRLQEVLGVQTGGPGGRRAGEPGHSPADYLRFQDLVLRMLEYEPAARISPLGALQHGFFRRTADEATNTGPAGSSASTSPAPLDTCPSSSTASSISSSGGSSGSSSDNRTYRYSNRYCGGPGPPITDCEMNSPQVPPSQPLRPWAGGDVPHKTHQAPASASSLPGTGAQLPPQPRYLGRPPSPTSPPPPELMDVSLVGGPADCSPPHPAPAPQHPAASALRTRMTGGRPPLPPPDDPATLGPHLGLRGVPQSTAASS
SRSF protein kinase 1 (Homo sapiens), sequence (Q96SB4 whole entry): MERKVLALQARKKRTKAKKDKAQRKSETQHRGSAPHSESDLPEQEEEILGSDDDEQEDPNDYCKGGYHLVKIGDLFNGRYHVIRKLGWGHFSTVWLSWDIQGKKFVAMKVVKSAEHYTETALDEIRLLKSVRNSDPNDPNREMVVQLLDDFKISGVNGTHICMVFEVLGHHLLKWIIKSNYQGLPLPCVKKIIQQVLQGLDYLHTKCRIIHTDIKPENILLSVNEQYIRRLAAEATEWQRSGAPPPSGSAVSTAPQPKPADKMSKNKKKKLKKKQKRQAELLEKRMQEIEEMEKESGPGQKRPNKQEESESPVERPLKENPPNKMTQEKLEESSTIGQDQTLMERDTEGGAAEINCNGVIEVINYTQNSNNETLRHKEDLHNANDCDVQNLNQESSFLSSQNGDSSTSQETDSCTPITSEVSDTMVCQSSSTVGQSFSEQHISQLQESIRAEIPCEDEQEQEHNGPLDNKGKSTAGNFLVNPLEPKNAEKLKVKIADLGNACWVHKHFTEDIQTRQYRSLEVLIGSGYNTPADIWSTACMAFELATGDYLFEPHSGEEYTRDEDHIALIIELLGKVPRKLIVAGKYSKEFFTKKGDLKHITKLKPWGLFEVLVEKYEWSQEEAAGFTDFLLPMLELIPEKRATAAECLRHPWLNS
Serine/threonine-protein kinase pim-1 (Homo sapiens), sequence (P11309 whole entry, looked up): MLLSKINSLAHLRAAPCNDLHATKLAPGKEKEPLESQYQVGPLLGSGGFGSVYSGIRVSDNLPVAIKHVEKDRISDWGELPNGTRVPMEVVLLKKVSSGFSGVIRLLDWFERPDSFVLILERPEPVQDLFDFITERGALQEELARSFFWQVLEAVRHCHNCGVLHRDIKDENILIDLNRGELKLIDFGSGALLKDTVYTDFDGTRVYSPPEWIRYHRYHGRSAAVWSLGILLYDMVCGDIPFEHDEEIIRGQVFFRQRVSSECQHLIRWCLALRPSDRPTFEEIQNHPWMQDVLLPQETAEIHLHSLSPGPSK
Homeodomain-interacting protein kinase 1 (Homo sapiens), sequence (Q86Z02 whole entry, looked up): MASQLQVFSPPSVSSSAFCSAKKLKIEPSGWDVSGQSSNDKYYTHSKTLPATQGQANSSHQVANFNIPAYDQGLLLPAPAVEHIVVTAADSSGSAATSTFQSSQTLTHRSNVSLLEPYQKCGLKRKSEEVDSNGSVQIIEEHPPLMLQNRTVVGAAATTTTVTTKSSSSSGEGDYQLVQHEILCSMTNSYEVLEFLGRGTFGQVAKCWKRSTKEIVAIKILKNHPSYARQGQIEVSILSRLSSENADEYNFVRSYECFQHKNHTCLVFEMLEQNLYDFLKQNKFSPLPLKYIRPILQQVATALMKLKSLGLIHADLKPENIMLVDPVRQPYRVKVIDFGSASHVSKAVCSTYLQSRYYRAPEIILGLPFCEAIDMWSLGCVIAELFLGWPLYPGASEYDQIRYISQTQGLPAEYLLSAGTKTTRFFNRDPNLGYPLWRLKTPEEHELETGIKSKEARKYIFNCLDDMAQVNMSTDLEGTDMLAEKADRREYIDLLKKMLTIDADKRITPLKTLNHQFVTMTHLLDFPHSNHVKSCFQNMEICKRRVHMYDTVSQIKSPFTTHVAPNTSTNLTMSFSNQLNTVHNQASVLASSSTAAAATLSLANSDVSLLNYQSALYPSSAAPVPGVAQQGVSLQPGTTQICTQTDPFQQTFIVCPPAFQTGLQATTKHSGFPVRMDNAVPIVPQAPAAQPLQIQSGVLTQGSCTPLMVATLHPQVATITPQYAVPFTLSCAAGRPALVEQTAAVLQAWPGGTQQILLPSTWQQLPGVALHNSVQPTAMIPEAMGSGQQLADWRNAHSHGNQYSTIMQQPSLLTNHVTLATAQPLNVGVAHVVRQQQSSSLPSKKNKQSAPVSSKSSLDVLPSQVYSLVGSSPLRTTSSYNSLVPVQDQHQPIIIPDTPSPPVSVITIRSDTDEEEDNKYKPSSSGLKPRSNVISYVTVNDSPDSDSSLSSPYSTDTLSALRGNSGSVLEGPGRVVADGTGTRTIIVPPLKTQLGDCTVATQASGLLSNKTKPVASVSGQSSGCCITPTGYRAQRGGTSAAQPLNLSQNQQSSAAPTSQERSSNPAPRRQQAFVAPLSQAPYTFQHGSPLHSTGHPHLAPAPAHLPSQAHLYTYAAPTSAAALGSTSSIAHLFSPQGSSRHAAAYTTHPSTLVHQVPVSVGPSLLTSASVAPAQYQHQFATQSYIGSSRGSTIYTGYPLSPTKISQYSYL
Casein kinase I isoform delta (Homo sapiens), sequence (P48730 whole entry, looked up, canonical isoform): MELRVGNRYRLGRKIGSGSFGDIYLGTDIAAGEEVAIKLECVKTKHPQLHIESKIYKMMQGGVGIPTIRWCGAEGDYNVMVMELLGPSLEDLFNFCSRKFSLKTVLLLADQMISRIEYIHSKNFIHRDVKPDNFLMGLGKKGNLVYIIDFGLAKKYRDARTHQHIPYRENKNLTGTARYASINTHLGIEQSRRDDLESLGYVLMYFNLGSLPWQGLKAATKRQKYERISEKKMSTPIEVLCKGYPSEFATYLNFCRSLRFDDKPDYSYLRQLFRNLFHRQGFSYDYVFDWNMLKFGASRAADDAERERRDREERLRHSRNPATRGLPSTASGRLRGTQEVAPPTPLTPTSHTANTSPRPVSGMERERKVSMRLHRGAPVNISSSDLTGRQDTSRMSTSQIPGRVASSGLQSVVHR

By IC50 is commonly meant the concentration that gives 50% inhibition. As for `Nc1cncc(-c2csc(-c3cccnc3)c2)c1`, in series [1], the IC50 worked out at 0.13 µM.

By half-life is commonly meant the time in which the quantity being followed falls by half. Take `O=C(Nc1cncc(-c2cc(-c3cccnc3)cs2)c1)c1c(F)cc(F)cc1F`: the half-life at 0.3 µM in [2] was determined as 2.05 h. Besides, the IC50 in series [1] came out at 0.298 µM.

For `Oc1ccc(-c2nc3ccc4[nH]ncc4c3c3c2CCCC3)c(F)c1`, the IC50 with HeLa [3] worked out at 4.8 µM.

For orientation: inhibition means the percentage by which the read-out fell short of the control. As to `O=C(Cc1ccc(F)cc1)Nc1cncc(-c2cc(-c3cccnc3)cs2)c1`, the inhibition at 2 µM in [4] and in series [12] was 40% each time. In addition, the half-inhibitory concentration (IC50) was found to be 0.0143 µM in series [5]; 0.079 µM in series [6]; 0.0143 µM in series [17]; 0.383 µM in series [1]; 0.036 µM in series [22]. Further, the inhibition in series [7] is 0%; in series [8] it was 95%; in series [9], 10%; in series [10], 4%; in series [13] it was 60%; in series [14], 87%. Further, the inhibition in [15] came out at 9.8%; in [16], 19%; in series [18] it was 8%; in series [20], 0%; in [21] it was 2%. Also, in the series with HeLa [11], the viability at 3 µM stood at 97%. In series [2], the half-life at 0.3 µM is 1.97 h. For the same molecule, the viability at 1 µM in the series on HeLa [19] is 99%. Also, the viability at 10 µM in the series with HeLa [23] came to 88%.

As for `C[C@]12CC[C@H]3[C@@H](CCC4=CC(=O)CC[C@@]43C)[C@@H]1CC[C@@H]2O` [TESTOSTERONE], the half-life at 0.3 µM in [2] is 0.142 h.

As for `CN[C@@H]1C[C@H]2O[C@@](C)([C@@H]1OC)n1c3ccccc3c3c4c(c5c6ccccc6n2c5c31)C(=O)NC4` [STAUROSPORINE], the viability at 1 µM with HeLa [19] came out at 33%.

Turning to `Nc1ccc(-c2cc(-c3cccnc3)cs2)cn1`, the IC50 in series [1] was 0.251 µM.

On to `Nc1cncc(-c2cc(-c3cccnc3)cs2)c1`, for which, in [1], the IC50 came out at 0.154 µM.

`COc1ccc2c(c1)[nH]c1c(C)nccc12` [HARMINE] came in with a half-inhibitory concentration (IC50) in the series with HeLa [24] of 8 µM.

On to `O=C(Cc1ccccc1)Nc1cncc(-c2cc(-c3cccnc3)cs2)c1`, for which the IC50 in series [1] was determined as 0.326 µM.

With `c1cncc(-c2cc(-c3cncs3)cs2)c1`, the half-life at 0.5 µM in series [25] was found to be 0.45 h.
